Screening results (PubChem BioAssay)
Sampled rows, rich in hits. Any-hit rate of the full collection: about 4.1%.
KCNQ1 pot: human KCNQ1 channel potentiation or activation | P51787 | CHO-K1 KCNQ1, thallium flux FluxOR fluorescence; active compounds read high | B-score at 10 µM | actives 0.35% (n = 310,000) | AID 2648;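 active means fluorescence ratio B-score, a plate-corrected score, at least three library SD, with initial intensity B-score within 5 SD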
Target sequence (P51787 whole entry, looked up): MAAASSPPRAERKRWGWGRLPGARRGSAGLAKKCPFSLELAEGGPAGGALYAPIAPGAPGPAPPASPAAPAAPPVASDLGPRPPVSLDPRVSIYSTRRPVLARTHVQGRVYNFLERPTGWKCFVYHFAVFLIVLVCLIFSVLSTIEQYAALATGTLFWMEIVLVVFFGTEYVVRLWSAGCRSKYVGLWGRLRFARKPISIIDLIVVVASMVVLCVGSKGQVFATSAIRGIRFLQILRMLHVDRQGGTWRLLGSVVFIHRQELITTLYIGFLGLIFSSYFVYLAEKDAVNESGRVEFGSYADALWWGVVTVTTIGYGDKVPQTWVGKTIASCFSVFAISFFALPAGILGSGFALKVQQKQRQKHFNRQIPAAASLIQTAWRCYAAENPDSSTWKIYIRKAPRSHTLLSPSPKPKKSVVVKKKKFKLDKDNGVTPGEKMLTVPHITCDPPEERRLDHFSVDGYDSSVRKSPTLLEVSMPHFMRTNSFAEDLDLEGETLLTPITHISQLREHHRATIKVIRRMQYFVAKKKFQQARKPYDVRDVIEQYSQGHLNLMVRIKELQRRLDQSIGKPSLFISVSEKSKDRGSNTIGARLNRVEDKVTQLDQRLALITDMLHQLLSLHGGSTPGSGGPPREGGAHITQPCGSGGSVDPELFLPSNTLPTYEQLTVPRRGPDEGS
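System: Stable KCNQ1 CHO-K1 line | Incubation: 90 min dye loading and 20 min compound exposure, both at room temperature | Measure: Ratio B score | Medium: Assay buffer for compound exposure, DMSO matched across wells | Compound dosing: Single-concentration screen | Probe or stimulus: K+/Tl+ depolarizing stimulus | Measured by: Kinetic FluxOR fluorescence, 10 s baseline plus 110 s post-stimulus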
KCNK9 inh: human KCNK9 channel inhibition. actives 1.2% (n = 310,000). AID 488922. B-score at 10 µM. HEK293 KCNK9, FluxOR thallium flux fluorescence; active compounds read low;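 active means ratio B-score over 3 SD below the library mean, with starting fluorescence within 5 SD of its mean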;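 further: negative B-score means less thallium flux so channel inhibition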
KCNK3 block: human KCNK3 channel inhibition, primary screen | O14649 | CHO-KCNK3 thallium flux, FluxOR fluorescence; active compounds read low | B-score at 10 µM | actives 0.84% (n = 340,000);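 active means B-score under library mean minus 4 SD, starting fluorescence ratio at most library mean plus 5 SD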;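 further: more negative B-score means stronger inhibition of thallium flux through KCNK3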
KCNQ1 inh: human KCNQ1 channel inhibition; CHO-K1 KCNQ1, FluxOR thallium flux fluorescence; active compounds read high; B-score at 10 µM; actives 1.3% (n = 310,000);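 active means compounds whose thallium flux B-score, printed positive for inhibition, exceeds three library SD while starting fluorescence stays within three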;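 further: channel opened by potassium depolarization with thallium stimulus after 20 min compound exposure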
hERG rescue: shields human hERG channel from block by proarrhythmic agents | Q12809 | CHO-hERG, FluxOR thallium flux, dofetilide IC70 present | activation (rescue from dofetilide block), less the hit threshold, % at 10 µM | actives 0.51% (n = 310,000);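 active means activation above the mean of controls blocked by dofetilide plus 5 SD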;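 further: thallium influx through hERG after potassium depolarization seen as dye fluorescence rise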
KCC2 mod: modulates chloride dependent transport by human KCC2 | KCC2 cells, thallium flux FluoZin-2 fluorescence | B-score of Tl+ flux slope (higher = more flux/activation; lower = inhibition) at 10 µM | actives 2.2% (n = 190,000);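 active means thallium flux slope and its plate-corrected score both differing from the plate sample mean at a set confidence after two filtering rounds, in either direction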;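 further: slope of fluorescence scaled to starting intensity during 10 to 20 s after thallium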
KCC2 sec1: confirmation of human KCC2 transport modulators | normalised thallium flux (F/F0 slope) at 10 µM | HEK293-KCC2, thallium flux, FluoZin2 fluorescence; active compounds read high | actives 15% (n = 3,700) | AID 1713 | shares compounds with KCC2 mod;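 active means thallium flux slope above the same plate's solvent-only control mean plus 3 SD; inconclusive means the two replicate wells disagree; inactive means no significant difference from solvent-only control wells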
KCC2 bumet counter: thallium flux despite bumetanide block in KCC2 cells, secondary assay 3; HEK293-KCC2 + bumetanide/ouabain, thallium flux FluoZin2; active compounds read high; normalized thallium flux at 10 µM; shares compounds with KCC2 mod; actives 49% (n = 3,700);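 active means thallium entry rate above the same plate's blocked-transporter control wells by more than 3 SD; inconclusive means the two repeat wells disagree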;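 further: raw slope of fluorescence over initial fluorescence between 10 and 20 s after thallium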
KCC2 secondary2: KCC2 (human) modulation, second secondary assay. shares compounds with KCC2 mod. HEK293-KCC2, thallium flux FluoZin2 fluorescence; actives lie on both sides; F/F0 rise rate, 10–20 s post-thallium. normalized thallium flux at 10 µM. actives 23% (n = 3,700);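 active means thallium flux slope more than 3 SD above or below the plate's solvent-only control mean, mostly below; inconclusive means the two repeat wells disagreed; inactive means no significant shift from solvent-only controls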
HEK counter1: acts in parental HEK cells, KCC2 counter-screen | actives 46% (n = 3,700) | thallium flux rate (normalised fluorescence) at 10 µM | HEK293 parental cells, thallium flux FluoZin2, ouabain; baseline-ratio fluorescence slope, 10–20 s after thallium | shares compounds with KCC2 mod;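 active means thallium flux rate significantly above the same plate's solvent-only control wells, beyond their mean plus 3 SD; inconclusive means the two replicate wells gave conflicting results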
KCC2 retest ouab: modulates human KCC2 on retest with ouabain; shares compounds with KCC2 mod; AID 1717; actives 48% (n = 3,700); raw Tl+ flux slope (below DMSO = inhibition, above = activation) at 10 µM; HEK293-KCC2, thallium flux FluoZin2 fluorescence; bidirectional: low = inhibitor, high = activator;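 active means thallium flux slope beyond 3 SD from same-plate DMSO control mean in most replicates, usually higher, sometimes lower; inconclusive means repeat tests gave conflicting results; inactive means no significant difference from controls in most replicates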;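 further: slope of initial-normalized fluorescence between seconds 10 and 20 after thallium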
HEK counter2: acts in parental HEK cells, second KCC2 counter-screen | HEK293 parental, thallium flux FluoZin-2 fluorescence slope | thallium flux slope at 10 µM | shares compounds with KCC2 mod | actives 33% (n = 3,700);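 active means thallium flux slope above the same plate's solvent-control mean plus 3 SD in both duplicate wells; inconclusive means duplicate wells that disagreed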;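 further: run without ouabain in cells lacking the KCC2 cotransporter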
Large screens that a line does not name were inactive (follow-up assays come after a bar, where shown).

COc1ccc(NC(=S)NCCCc2ccccc2)cc1	KCC2 mod -4.8 | KCC2 sec1 inactive | KCC2 bumet counter inconclusive | KCC2 secondary2 0.023 | HEK counter1 inactive | KCC2 retest ouab inactive | HEK counter2 inactive
C=CCN(c1ccccc1)S(=O)(=O)c1cccc(C(=O)OCC(=O)NCCOC)c1	none
Cc1cccc2nc3ccccc3cc12	none (no result: KCC2 mod)
CS(=O)(=O)N(CC(O)CON=C1c2ccccc2-c2ccccc21)c1ccc(F)cc1 (stereo not drawn)	none (no result: KCC2 mod) | KCC2 sec1 inactive | KCC2 bumet counter inactive | KCC2 secondary2 inactive | HEK counter1 inconclusive | KCC2 retest ouab inactive | HEK counter2 inactive
CC(C)CN1CC(C)C(=O)N(c2ccccc2)C1=O (stereo not drawn)	none (no result: KCNQ1 pot, KCNK9 inh, KCNQ1 inh, hERG rescue, KCC2 mod)
Cc1nc(SC2CC(=O)N(c3ccccc3)C2=O)nc2c1CCCC2 (stereo not drawn)	none (no result: KCC2 mod) | KCC2 sec1 inactive | KCC2 bumet counter inactive | KCC2 secondary2 0.026 | HEK counter1 inconclusive | KCC2 retest ouab 0.016 | HEK counter2 inactive
CC(C)(C)C(CCl)C(=O)NN=C(c1ccccc1)c1ccccc1 (stereo not drawn)	none (no result: KCNQ1 pot, KCNK9 inh, KCNQ1 inh, hERG rescue, KCC2 mod)
CC1=C(C(=O)OC(C)C)C(C2CC=CCC2)NC(=O)N1 (stereo not drawn)	none (no result: KCC2 mod)
CCCN(CCC)C(=O)CC(c1ccccc1)c1ccc(C)cc1O (stereo not drawn)	none
Cc1ccc(N=Cc2c(C)[nH]n(-c3ccccc3)c2=O)nc1	KCC2 mod 12.9 | KCC2 sec1 inactive | KCC2 bumet counter 0.0204 | KCC2 secondary2 inactive | HEK counter1 0.0243 | KCC2 retest ouab 0.0259 | HEK counter2 inactive
CC(C)Sc1nsc2nc(=O)c(/C=C3\C=Nc4ccccc43)c(N)n12	none
Cc1ccc(S(=O)(=O)N2CCC(C(=O)NCc3ccccc3Cl)CC2)cc1	KCC2 mod -2.91 | KCC2 sec1 inactive | KCC2 bumet counter inactive | KCC2 secondary2 inactive | HEK counter1 inactive | KCC2 retest ouab 0.0153 | HEK counter2 inactive
CCSc1nsc(NC(=O)Nc2ccccc2F)n1	none (no result: KCC2 mod)
CN(C)c1ccc(N=Cc2ccco2)cc1	none (no result: KCNQ1 pot, KCNK9 inh, KCNQ1 inh, hERG rescue, KCC2 mod)
Cc1cc(C(=O)CCC(=O)N2CCN(S(=O)(=O)c3cccs3)CC2)c(C)s1	KCC2 mod -5 | KCC2 sec1 inactive | KCC2 bumet counter inactive | KCC2 secondary2 inconclusive | HEK counter1 inconclusive | KCC2 retest ouab inactive | HEK counter2 inactive
Cn1nnnc1SCC1=C(C(=O)O)N2C(=O)C(NC(=O)C3CC3c3ccccc3)C2SC1 (stereo not drawn)	KCC2 mod -5.4 | KCC2 sec1 inactive | KCC2 bumet counter inactive | KCC2 secondary2 inactive | HEK counter1 inconclusive | KCC2 retest ouab inactive | HEK counter2 inactive
Cc1ccc([N+](=O)[O-])c(C(=O)N/N=C/c2cccs2)c1	KCC2 mod 4.5 | KCC2 sec1 inactive | KCC2 bumet counter 0.014 | KCC2 secondary2 inactive | HEK counter1 0.011 | KCC2 retest ouab inactive | HEK counter2 0.014
COc1ccccc1CNC(=O)c1cccc(-c2ccc(C)c3ccccc23)n1	none (no result: KCNK3 block)
O=C(C[C@H]1C(=O)N(CCc2ccccc2)C[C@@H]1Cc1ccccc1)Nc1ccccc1	none (no result: KCC2 mod)
Cc1ccc(-c2nn(Cc3ccccc3)cc2/C=C/C(=O)O)cc1	KCC2 mod -4.5 | KCC2 sec1 inactive | KCC2 bumet counter inactive | KCC2 secondary2 0.025 | HEK counter1 inactive | KCC2 retest ouab 0.013 | HEK counter2 inactive
CCc1nc2c(c(=O)[nH]1)C1(CCCC1)Cc1ccccc1-2	none (no result: KCC2 mod) | KCC2 sec1 inactive | KCC2 bumet counter inactive | KCC2 secondary2 inactive | HEK counter1 inactive | KCC2 retest ouab inactive | HEK counter2 inactive
O=c1[nH]c(=O)n(C2CCCO2)cc1Br (stereo not drawn)	KCC2 mod 3.9 | KCC2 sec1 inactive | KCC2 bumet counter inactive | KCC2 secondary2 inactive | HEK counter1 inactive | KCC2 retest ouab inactive | HEK counter2 inactive
O=C(N/N=C/c1ccc([N+](=O)[O-])s1)c1ccncc1	none
Cc1ccc(-c2nc(=S)c3c(n2Cc2ccco2)CC(C)(C)OC3)cc1	KCNQ1 pot 12 (no result: KCC2 mod) | KCC2 sec1 0.017 | KCC2 bumet counter 0.025 | KCC2 secondary2 inactive | HEK counter1 0.011 | KCC2 retest ouab inactive | HEK counter2 0.012
S=c1[nH]nc(C2CCCCC2)n1/N=C/c1ccncc1	none
COc1ccc(CC(=O)Nc2ccc(C(N)=O)cc2)cc1	none
CCOc1ccccc1NC(=O)C(=O)/C=C(\O)c1cc(OC)ccc1OC	KCC2 mod 5.8 | KCC2 sec1 inactive | KCC2 bumet counter 0.026 | KCC2 secondary2 inactive | HEK counter1 0.022 | KCC2 retest ouab 0.029 | HEK counter2 0.014
O=C(CN1CCN(c2ccccn2)CC1)Nc1ccc2ccccc2c1	none (no result: KCC2 mod) | KCC2 sec1 inactive | KCC2 bumet counter inactive | KCC2 secondary2 inactive | HEK counter1 inactive | KCC2 retest ouab inactive | HEK counter2 inactive
O=C(COC(=O)c1ccc(O)cc1)NC1CCCC1	none (no result: KCC2 mod)
O=C(N/N=C/c1ccccc1O)C1SCCCS1	none
CC(=O)NC1=NN(C(C)=O)C2(S1)C(=O)N(C(C)C)c1ccc(C)cc12 (stereo not drawn)	none (no result: KCC2 mod) | KCC2 sec1 inactive | KCC2 bumet counter inactive | KCC2 secondary2 inactive | HEK counter1 inactive | KCC2 retest ouab inactive | HEK counter2 inactive
C=C1c2cc3c(cc2NC(=S)N1Cc1ccccc1)OCO3	KCC2 mod 53.2 | KCC2 sec1 0.0157 | KCC2 bumet counter 0.0989 | KCC2 secondary2 inactive | HEK counter1 0.0353 | KCC2 retest ouab 0.0473 | HEK counter2 0.0159
CCSc1nnc(NC(=O)CSc2nccn2-c2cccc(C)c2C)s1	KCC2 mod 3.13 (no result: KCNK3 block) | KCC2 sec1 inactive | KCC2 bumet counter 0.016 | KCC2 secondary2 inactive | HEK counter1 0.015 | KCC2 retest ouab inactive | HEK counter2 0.0181
O=C(O)/C=C/c1cn(Cc2ccccc2Cl)nc1-c1ccccc1	KCC2 mod -5.1 | KCC2 sec1 inactive | KCC2 bumet counter inactive | KCC2 secondary2 0.024 | HEK counter1 inactive | KCC2 retest ouab 0.011 | HEK counter2 inactive
CN(C)S(=O)(=O)N1CCC(Oc2cccc(C(=O)NC3CCCCCC3)c2)CC1	none (no result: KCC2 mod)
